Laboratory results as given in ChEMBL document CHEMBL1126800, “Preparation of substituted N-phenyl-4-aryl-2-pyrimidinamines as mediator release inhibitors” (J Med Chem, 1993).

Organism: Homo sapiens
Assay: In vitro inhibition of histamine release from human basophils
Assay type: functional, organism-based
Conditions: not given
Method in brief: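 Human basophils separated from leukocytes were incubated with test compound, then challenged with anti-IgE or antigen (Lichtenstein method). Histamine release was measured against controls and blanks. IC50 is the concentration lowering histamine release by 50%.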

| IC50 [nM] | Compound |
| --- | --- |
| 400 | FC(F)(F)c1cccc(Nc2nccc(-c3ccccn3)n2)c1 [listing 1 of 2 here] |
| 1300 | c1ccc(Nc2nccc(-c3cccnc3)n2)cc1 |
| 2900 | FC(F)(F)c1cccc(Nc2nccc(-c3ccccn3)n2)c1 [listing 2 of 2 here] |
| 2400 | Nc1ccc(Nc2nccc(-c3ccncc3)n2)cc1 [listing 1 of 2 here] |

The remaining lines, values behind:

| Compound | IC50 [nM] |
| --- | --- |
| FC(F)(F)c1cccc(Nc2nccc(-c3cccnc3)n2)c1 [listing 1 of 2 here] | 700 |
| c1cc(Nc2nccc(-c3ccncc3)n2)cc(-n2ccnc2)c1 [listing 1 of 2 here] | 3900 |
| c1ccc(-c2ccnc(Nc3cccc(-n4ccnc4)c3)n2)nc1 | 200 |
| FC(F)(F)c1cccc(Nc2nccc(-c3cccnc3)n2)c1 [listing 2 of 2 here] | 2100 |
| c1cc(Nc2nccc(-c3ccncc3)n2)cc(-n2ccnc2)c1 [listing 2 of 2 here] | 600 |

Same assay, conditions: Homo sapiens

| IC50 [nM] | Compound |
| --- | --- |
| 1500 | Nc1ccc(Nc2nccc(-c3ccccn3)n2)cc1 |
| 2900 | Nc1ccc(Nc2nccc(-c3ccncc3)n2)cc1 [listing 2 of 2 here] |
| 12400 | CCOC(=O)c1ccc(Nc2nccc(-c3cccnc3)n2)cc1 |
| 500 | NS(=O)(=O)c1cccc(Nc2nccc(-c3ccccn3)n2)c1 |
| 26800 | Cc1cc(-c2ccccn2)nc(Nc2ccccc2)n1 |
| 500 | CC(=O)N(C)c1ccc(Nc2nccc(-c3ccncc3)n2)cc1 |
| 2100 | CCc1ccc(Nc2nccc(-c3ccccn3)n2)cc1 |
| 15600 | COc1ccc(Nc2nccc(-c3ccsc3)n2)cc1 |
| 8300 | COc1ccc(Nc2nccc(-c3ccccn3)n2)cc1 |
| 1000 | CCN(CC)CCSc1ccc(Nc2nccc(-c3ccncc3)n2)cc1 |
| 10600 | CCc1cccc(Nc2nccc(-c3ccncc3)n2)c1 |
| 300 | Nc1cccc(Nc2nccc(-c3ccccn3)n2)c1 |
| 1900 | Fc1ccc(Nc2nccc(-c3ccncc3)n2)cc1 |
| 1300 | CCN(CC)CCCOc1ccc(Nc2nccc(-c3ccncc3)n2)cc1 |
| 5100 | Oc1ccc(Nc2nccc(-c3cccnc3)n2)cc1 |
| 600 | CC(C)(C)c1ccc(Nc2nccc(-c3cccnc3)n2)cc1 |
| 4200 | COc1ccc(Nc2nccc(-c3ccncc3)n2)cc1 |
| 5300 | CC(=O)Nc1ccc(Nc2nccc(-c3ccncc3)n2)cc1 |
| 200 | c1cc(Nc2nccc(-c3ccncc3)n2)cc(OCCn2ccnc2)c1 |
| > 3000 | Cc1cn(-c2ccc(Nc3nccc(-c4ccncc4)n3)cc2)cn1 |
| 2100 | CNc1ccc(Nc2nccc(-c3cccnc3)n2)cc1 |

| IC50 [nM] | Compound |
| --- | --- |
| 4000 | CCc1ccc(Nc2nccc(-c3ccnc4ccccc34)n2)cc1 |
| > 3000 | CCN(CC)CCOc1ccc(Nc2nccc(-c3ccccn3)n2)cc1 |
| 2200 | c1coc(-c2ccnc(Nc3ccc(-n4ccnc4)cc3)n2)c1 |
| 200 | NS(=O)(=O)c1ccc(Nc2nccc(-c3cccnc3)n2)cc1 |
| 2800 | CN(C)c1ccc(Nc2nccc(-c3cccnc3)n2)cc1 |
| 28000 | CCN(CC)c1ccc(Nc2nccc(-c3ccc(C)o3)n2)cc1 |
| 4600 | CC(C)N(CCOc1ccc(Nc2nccc(-c3cccnc3)n2)cc1)C(C)C |
| 600 | CCN(CC)CCOc1cccc(Nc2nccc(-c3ccncc3)n2)c1 |
| 31900 | Cc1cc(-c2ccccn2)nc(Nc2ccc(N(C)C)cc2)n1 |
| 33300 | COc1ccc(Nc2nccc(-c3cc[n+](C)cc3)n2)cc1 |
| 200 | CCN(CC)CCOc1ccc(Nc2nccc(-c3cccnc3)n2)cc1 |
| 400 | c1ccc(-c2ccnc(Nc3cccc(OCCn4ccnc4)c3)n2)nc1 |
| 3000 | CCOC(=O)c1cccc(Nc2nccc(-c3ccccn3)n2)c1 |
| 1400 | c1ccc(-c2ccnc(Nc3ccc(-n4ccnc4)cc3)n2)nc1 |
| 900 | CN(C)c1ccc(Nc2nccc(-c3cccs3)n2)cc1 |
| 36200 | CN(C)c1ccccc1Nc1nccc(-c2ccncc2)n1 |
| 300 | CC(=O)Nc1cccc(Nc2nccc(-c3ccccn3)n2)c1 |
| 300 | CC1CCN(C(=O)COc2ccc(Nc3nccc(-c4ccncc4)n3)cc2)CC1 |
| 8700 | CCN(CC)c1ccc(Nc2nccc(-c3ccco3)n2)cc1 |
| 200 | c1cc(Nc2nccc(-c3ccco3)n2)cc(OCCn2ccnc2)c1 |
| 1900 | CC1CCN(c2ccc(Nc3nccc(-c4ccccn4)n3)cc2)CC1 |

| IC50 [nM] | Compound |
| --- | --- |
| 10500 | CCOC(=O)c1cccc(Nc2nccc(-c3cccnc3)n2)c1 |
| 800 | CC(=O)c1ccc(Nc2nccc(-c3cccnc3)n2)cc1 |
| 2900 | CCN(CC)CCOc1cccc(Nc2nccc(-c3cccnc3)n2)c1 |
| 600 | CN(C)CCCOc1ccc(Nc2nccc(-c3cccnc3)n2)cc1 |
| 1400 | CCN(CC)CCOc1cccc(Nc2nccc(-c3ccco3)n2)c1 |
| 7700 | CCc1ccc(Nc2nccc(-c3ccncc3)n2)cc1 |
| 1800 | CC(=O)N(C)c1ccc(Nc2nccc(-c3ccccn3)n2)cc1 |
| 100 | Cc1cc(C)cc(Nc2nccc(-c3ccccn3)n2)c1 |
| > 24000 | CCN(CC)c1ccc(Nc2nccc(-c3cc(C)oc3C)n2)cc1 |
| 400 | CN(C)c1cccc(Nc2nccc(-c3ccccn3)n2)c1 |
| 4600 | NS(=O)(=O)c1ccc(Nc2nccc(-c3ccccn3)n2)cc1 |
| 700 | CN(C)CCOc1ccc(Nc2nccc(-c3cccnc3)n2)cc1 |
| 400 | COc1cccc(Nc2nccc(-c3ccncc3)n2)c1 |
| 19200 | CCc1ccc(Nc2nccc(-c3cc(C)oc3C)n2)cc1 |
| 200 | COc1cccc(Nc2nccc(-c3ccccn3)n2)c1 |
| 3600 | CC(=O)Nc1ccc(Nc2nccc(-c3cccnc3)n2)cc1 |
| 1900 | CN(C)c1ccc(Nc2nccc(-c3ccco3)n2)cc1 |
| 1400 | CNc1ccc(Nc2nccc(-c3ccccn3)n2)cc1 |
| 3900 | COc1ccc(Nc2nccc(-c3cccs3)n2)cc1 |
| 3300 | Oc1ccc(Nc2nccc(-c3ccncc3)n2)cc1 |

More lines, now with the values behind:

| Compound | IC50 [nM] |
| --- | --- |
| c1ccc(-c2nccc(-c3ccncc3)n2)cc1 | 13900 |
| Nc1cccc(Nc2nccc(-c3cccnc3)n2)c1 | 500 |
| c1cncc(-c2ccnc(Nc3cccc(-n4ccnc4)c3)n2)c1 | 200 |
| Clc1cccc(Nc2nccc(-c3cccnc3)n2)c1 | 1500 |
| Cc1cc(-c2ccco2)nc(Nc2ccccc2)n1 | 17700 |
| Cc1ccsc1-c1ccnc(Nc2ccc(N(C)C)cc2)n1 | 1800 |
| Fc1cccc(F)c1Nc1nccc(-c2cccnc2)n1 | 21000 |
| c1ccc(Nc2nccc(-c3ccco3)n2)cc1 | 32000 |
| Cc1cccc(Nc2nccc(-c3cc(C)oc3C)n2)c1 | 28500 |
| Cc1cc(C)cc(Nc2nc(C)cc(-c3ccco3)n2)c1 | > 24000 |
| Cc1cccc(Nc2nccc(-c3ccco3)n2)c1 | 2100 |
| Cc1cccc(Nc2nccc(-c3cccnc3)n2)c1 | 1500 |
| Oc1ccccc1Nc1nccc(-c2cccnc2)n1 | 23500 |
| c1cc(Nc2nccc(-c3cccs3)n2)cc(-n2ccnc2)c1 | 300 |
| c1ccc(Nc2nccc(-c3cccs3)n2)cc1 | 31700 |
| CC1CCN(c2ccc(Nc3nccc(-c4cccs4)n3)cc2)CC1 | 400 |
| CN(C)c1cccc(Nc2nccc(-c3ccncc3)n2)c1 | 3700 |
| CCOC(=O)C(=O)N(c1ccccc1)c1nccc(-c2ccncc2)n1 | 2200 |
| Cc1cccc(Nc2nccc(-c3c[nH]c4ccccc34)n2)c1 | 2200 |
| COc1cccc(Nc2nccc(-c3cc(C)oc3C)n2)c1 | 5800 |

| Compound | IC50 [nM] |
| --- | --- |
| NS(=O)(=O)c1ccc(Nc2nccc(-c3ccncc3)n2)cc1 | 5100 |
| CN(C)c1cccc(Nc2nccc(-c3cccs3)n2)c1 | 2400 |
| Nc1cccc(Nc2nccc(-c3ccncc3)n2)c1 | 1000 |
| CN(C)c1cccc(Nc2nccc(-c3cccnc3)n2)c1 | 1800 |
| COc1cccc(Nc2nccc(-c3ccco3)n2)c1 | 400 |
| CC1CCN(c2ccc(Nc3nccc(-c4ccco4)n3)cc2)CC1 | 1800 |
| COc1ccc(N(C)c2nccc(-c3ccncc3)n2)cc1 | > 24000 |
| Fc1cccc(Nc2nccc(-c3ccncc3)n2)c1 | 700 |
| COc1ccccc1Nc1nccc(-c2cccnc2)n1 | 9800 |
| NS(=O)(=O)c1cccc(Nc2nccc(-c3cccnc3)n2)c1 | 200 |
| COc1cccc(Nc2nccc(-c3ccsc3)n2)c1 | 1800 |
| CC(=O)Nc1cccc(Nc2nccc(-c3ccncc3)n2)c1 | 2700 |
| CC1CCN(c2cccc(Nc3nccc(-c4ccco4)n3)c2)CC1 | 5000 |
| c1cc(Nc2nccc(-c3ccco3)n2)cc(-n2ccnc2)c1 | 800 |
| CC1CCN(c2ccc(Nc3nccc(-c4ccncc4)n3)cc2)CC1 | 600 |
| Cc1cc(C)cc(Nc2ncc(C)c(-c3cccnc3)n2)c1 | > 24000 |
| CC(=O)Nc1cccc(Nc2nccc(-c3cccnc3)n2)c1 | 3600 |
| Cc1cc(-c2ccnc(Nc3ccccc3)n2)c(C)o1 | 2000 |
| Cc1cc(C)cc(Nc2nc(C)cc(-c3ccccn3)n2)c1 | > 24000 |
| Cc1cccc(Nc2nccc(-c3ccncc3)n2)c1 | 8800 |

| Compound | IC50 [nM] |
| --- | --- |
| Cc1cc(C)cc(Nc2nccc(-c3cccnc3)n2)c1 | 800 |
| Cc1cccc(Nc2nccc(-c3ccc[nH]3)n2)c1 | 8500 |
| Cc1cc(C)cc(Nc2nccc(-c3cc(C)oc3C)n2)c1 | 4100 |
| c1cc(-c2ccnc(Nc3ccc(-n4ccnc4)cc3)n2)ccn1 | 7600 |
| COc1cccc(Nc2nccc(-c3ccc(C)s3)n2)c1 | 2300 |
| CC1CCN(c2cccc(Nc3nccc(-c4cccnc4)n3)c2)CC1 | 1200 |
| c1ccc(Nc2nccc(-c3c[nH]c4ccccc34)n2)cc1 | 3000 |
| Cc1ccc(-c2ccnc(Nc3cccc(N(C)C)c3)n2)s1 | 5700 |
| COc1cccc(Nc2nccc(-c3cccs3)n2)c1 | 900 |
| Cc1cccc(Nc2nccc(-c3ccc(C)o3)n2)c1 | 2000 |
| Cc1cccc(Nc2nccc(-c3ccsc3)n2)c1 | 3800 |
| Cc1cc(-c2ccncc2)nc(Nc2ccc(N(C)C)cc2)n1 | > 24000 |
| Cc1cc(C)cc(Nc2nccc(-c3cccs3)n2)c1 | 4300 |
| CCc1cccc(Nc2nccc(-c3ccco3)n2)c1 | 9700 |
| c1cncc(-c2ccnc(Nc3ccc(-n4ccnc4)cc3)n2)c1 | 1300 |
| COc1ccc(N(C)c2nccc(-c3cccnc3)n2)cc1 | > 24000 |
| Cc1ccccc1Nc1nccc(-c2ccncc2)n1 | 3900 |
| CN(c1ccccc1)c1nccc(-c2ccncc2)n1 | > 24000 |
| NS(=O)(=O)c1cccc(Nc2nccc(-c3ccncc3)n2)c1 | 500 |
